# Source: PubChem BioAssay (The Scripps Research Institute Molecular Screening Center)
# HTR1E agonist: 5-HT1E receptor agonists, primary screen, cell-based, HTS; 5-hydroxytryptamine receptor 1E (Homo sapiens), P28566; CHO 5-HT1E Ga15 NFAT-bla reporter, FRET; 0% DMSO wells, 100% control agonist wells; activation, % at 6 µM; 65,000 tested, 0.69% active; AID 574, 2007;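 active = activation above a set limit, the screen-wide mean activation plus 3 SD, cut at about 8.5% in these data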
# Target sequence (P28566 whole entry, looked up): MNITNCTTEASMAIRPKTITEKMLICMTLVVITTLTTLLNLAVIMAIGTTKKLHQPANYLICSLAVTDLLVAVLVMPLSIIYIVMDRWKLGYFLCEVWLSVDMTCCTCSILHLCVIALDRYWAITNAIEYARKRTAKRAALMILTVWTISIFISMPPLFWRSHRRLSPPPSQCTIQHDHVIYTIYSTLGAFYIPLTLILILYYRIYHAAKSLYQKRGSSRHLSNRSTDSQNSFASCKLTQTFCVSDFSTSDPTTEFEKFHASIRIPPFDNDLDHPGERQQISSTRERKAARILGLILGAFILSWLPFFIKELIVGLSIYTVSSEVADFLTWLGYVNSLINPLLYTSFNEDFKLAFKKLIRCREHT
# 5HT1E antag: 5-HT1E receptor antagonists, primary screen, cell-based, HTS. 65,000 tested, 0.99% active. CHO 5-HT1E Ga15 NFAT-bla reporter, FRET, antagonist. 5-hydroxytryptamine receptor 1E (Homo sapiens), P28566. inhibition, % at 6 µM;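 active = inhibition above a set limit, the mean inhibition across every tested compound plus 3 SD, cut at about 29% in these data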;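 also: signal is the 460 over 535 nm emission ratio of beta-lactamase substrate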
# S1P3 ag: human S1P3 receptor agonists, primary screen, cell-based, primary and confirmation, NFAT-BLA reporter; 60,000 tested, 0.1% active; S1P3 NFAT-BLA reporter cells, agonism, FRET ratio; relative to 1 µM S1P, basal subtracted; activation, % at 4.5 µM; Sphingosine 1-phosphate receptor 3 (Homo sapiens), Q99500;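 active = activation above the screen-wide mean plus 3 SD, cut at about 4.5% in these data, passing the limit was not always enough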
#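 material = human S1P3 NFAT-BLA reporter CHO cells | schedule = 4 h compound at 37 °C, 2 h substrate at RT | measured by = fluorescent BLA substrate, ex 405 nm, em 460/535 nm ratio | controls = 1 µM S1P reference | replication = primary once, confirmation triplicate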
# 5HT1a antag: human 5-HT1a receptor antagonists, primary screen, cell-based, CHO, Ga15 NFAT-bla reporter | 5-hydroxytryptamine receptor 1A (Homo sapiens), P08908 | CHO 5-HT1a Ga15 NFAT-bla reporter, antagonist mode | inhibition, % at 10 µM | 62,000 tested, 0.68% active | AID 612, 2007;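 active = inhibition above the mean of all tested compounds plus 3 SD, cut at about 43% in these data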;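 also: receptor stimulated by 5-CT agonist at 100 nM near EC80; beta-lactamase reporter measured by ratiometric fluorescence of a cleavable substrate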
# S1P1 ag-PAM: S1P1 agonists and agonism potentiators, primary screen, cell-based, primary and confirmation screens, CRE-bla reporter. S1P1 CRE-bla cells, forskolin, beta-lactamase FRET, potentiator mode; S1P1 agonist co-added at EC20, 2 nM; 100% = saturating reference agonist, 0% = basal. activation, % at 9.5 µM. 56,000 tested, 0.57% active. AID 449, 2006;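 active = activation above a cutoff set at the mean activation of all tested compounds plus 3 SD, cut at about 54% in these data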;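 also: forskolin at 4 µM as EC80 and the EC20 agonist is SEW2871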
# 5HT1a ag: human 5-HT1a receptor agonists, primary screen, cell-based, CHO, Ga15 NFAT-bla reporter. 5-hydroxytryptamine receptor 1A (Homo sapiens), P08908. CHO 5-HT1a Ga15 NFAT-bla reporter, FRET ratio; 0% basal, 100% maximal reference agonist. activation, % at 10 µM. 65,000 tested, 0.56% active. AID 567, 2006;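 active = activation above the screen-wide mean activation plus 3 SD, cut at about 19% in these data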
# A number is an active result; 0 = inactive; - = no result shown. An excerpt weighted towards active compounds, which were near 2.9% of everything screened.
SMILES,HTR1E agonist,5HT1E antag,S1P3 ag,5HT1a antag,S1P1 ag-PAM,5HT1a ag
CCOC(=O)c1[nH]c2c(c1C)C(=O)CC(c1ccco1)C2 (stereo not given),0,74,0,53,0,0
OC(COc1ccc2c(c1)CCC2)CN1CCN(c2ccccc2F)CC1 (stereo not given),0,0,0,44,0,0
CN(C)CCCN1c2ccccc2Sc2ccccc21,0,0,0,-,0,0
CCOC(=O)C1CCCN(C/C(O)=C(\C#N)c2nc(-c3ccccc3)cs2)C1 (stereo not given),0,0,0,0,0,0
O=C(Nc1ccc(Cl)cc1)N1CCC(c2nc(-c3ccc(F)cc3)no2)CC1,0,0,0,47.4,57.1,0
N#CCCn1nc(-c2ccccc2)cc1Nc1ccccc1NC(=O)c1cccs1,0,0,-,0,-,0
CCCCCCc1cc2cc(-c3nnc(-c4ccccc4O)o3)c(=O)oc2cc1O,0,0,0,-,0,49
O=C(O)c1ccc2cccc(Cl)c2c1O,0,0,0,52,0,0
CCc1nn(C(C)C(=O)N2CCN(Cc3ccccc3)CC2)c(=O)c2cc3occc3n12 (stereo not given),16,0,0,0,0,0
CCOC(=O)N1CCC(n2c(SCC(=O)NCc3ccccc3)nc3ccccc3c2=O)CC1,0,0,-,0,-,0
Cc1cccc2cc3c(NC(=O)c4ccccn4)nn(C)c3nc12,0,0,5.3,0,0,0
O=C(NCc1ccccc1)N(Cc1nc2ccccc2c(=O)[nH]1)C1CCCC1,0,0,0,0,0,0
Cc1cc2nc(-c3ccc(NC(=O)C(C)C)cc3)oc2cc1C,0,0,0,0,108,0
Cc1cnc(C(=O)Nc2cccc3cccnc23)cn1,0,0,0,0,0,0
CCC(CO)NCc1ccc2c(c1)n(C)c(=O)n2C (stereo not given),0,0,0,0,0,0
O=C(c1ccco1)N1CCN(CC(O)COc2ccc3oc4ccccc4c3c2)CC1 (stereo not given),0,0,0,0,0,29
COc1ccc(/C=N/n2cncn2)cc1CSc1ccccn1,16,0,0,-,0,0
COCCNC(=O)CN(C(=O)Cn1nnc2ccccc21)c1ccccc1,0,0,0,0,0,0
Cc1nc(NC(=O)CSc2nc3cccnc3n2Cc2ccccc2)sc1C,0,0,0,0,0,0
O=C(Nn1c(-c2ccccc2)nc2ccccc2c1=O)C1CCC1,0,0,0,0,0,0
COC(=O)c1ccccc1NC(=O)NCc1ccc2c(c1)OCO2,0,31,0,0,0,0
Cc1ccc(Nc2cc(C)nn2-c2nc(C)cc(=O)[nH]2)cc1,0,74.3,0,61.0,0,0
O=C(Nc1cnccn1)c1cccs1,0,0,0,0,0,0
CCOC(=O)c1sc(Nc2nc3c(OC)cccc3s2)nc1C,13,0,0,0,0,28
CSc1ccccc1N=CC1=C(O)CC(C)(C)CC1=O,0,71.7,0,74.3,0,0
SMILES,HTR1E agonist,5HT1E antag,S1P3 ag,5HT1a antag,S1P1 ag-PAM,5HT1a ag
CCCC(=O)Nc1nn(C)c2nc3c(C)cccc3cc12,0,0,0,0,0,0
O=S1(=O)CC(O)C(N2CCC(c3ccccc3)CC2)C1 (stereo not given),0,0,0,0,0,0
O=C(CN1C(=O)c2ccccc2C1=O)OCN1C(=O)c2ccccc2C1=O,0,0,0,-,0,0
Cc1ccc(N(C(C)C(=O)N2CCCCC2)S(C)(=O)=O)cc1C (stereo not given),0,0,0,0,0,0
CCCCOc1ccc(N2C(=O)CC(N(O)c3ccccc3)C2=O)cc1 (stereo not given),0,34.4,0,0,0,0
CC(C)NCC(O)COc1cccc2[nH]ccc12 (stereo not given),8.7,0,0,-,0,0
COc1ccc2cc3cc(C(=O)NCCN4CCN(c5ccccc5F)CC4)oc3nc2c1,17,0,0,71,0,0
COC(=O)c1ccc2[nH]c(C)c(CN3CCCC3)c(=O)c2c1,0,0,-,0,-,0
COCCNC(=O)CSc1nc2ccccc2c(=O)n1CCCC(=O)NCc1ccccc1,0,0,-,0,-,26.4
Cc1cc(C(=O)COc2ncnc3sccc23)c(C)n1C1CC1,0,0,0,0,0,19.4
COc1cccc(C(=O)CSc2nnc(COc3cccc4cccnc34)o2)c1,0,0,0,0,0,46.5
CN(C)CCCN1c2ccccc2CCc2ccc(Cl)cc21,10,0,0,-,0,0
COc1ccccc1-c1cc(-c2cc(Cl)ccc2O)n[nH]1,0,0,0,-,0,0
CCNc1nc(NCC)n2c(SCc3nc4ccccc4c(=O)[nH]3)nnc2n1,0,53,0,0,0,0
COc1cc(NS(=O)(=O)c2ccc(C)cc2)c2ncccc2c1,0,67,0,67,-,0
Cc1occc1-c1nnc(SCC(=O)Nc2ccccc2N2CCCCC2)n1C,0,0,0,0,0,0
CCOC(=O)C1=C(N)OC2=C(C(=O)CC(C)(C)C2)C1c1ccccc1OCC#N (stereo not given),0,0,0,0,0,0
CC(C)n1c(=N)c(C(=O)NCCc2ccccc2)cc2c(=O)n3ccccc3nc21,13,0,6.3,0,0,52
O=S(=O)(c1ccc(S(=O)(=O)N(Cc2ccco2)Cc2ccccc2Cl)cc1)N1CCCC1,0,0,0,0,0,0
NC(=O)c1cc2ccc(O)cc2oc1=Nc1ccccc1,49.9,0,0,0,0,98.5
Cc1cc(C(=O)OCC(=O)NCCc2ccccc2)c(C)o1,0,0,0,0,0,0
COc1ccccc1N1CCN(C(c2ccc(F)cc2)c2nnnn2C(C)C)CC1 (stereo not given),0,0,0,43,0,0
CC(C)(C)NC(=O)CC(CC(=O)O)c1ccccc1 (stereo not given),0,0,0,0,0,0
C#CC(C)(CC)NC(=O)Cn1nnc(-c2ccc(S(C)(=O)=O)cc2)n1 (stereo not given),0,0,0,0,0,0
COc1ccc(CC(C)N2CCN(c3ccccc3OC)CC2)cc1OC (stereo not given),0,0,0,98,0,0
CC(C)N1C(=O)CCC1C(=O)NCc1ccccc1Cl (stereo not given),0,0,0,0,0,0
CCC1CCCCN1C(=O)CSc1nnc(-c2cccs2)o1 (stereo not given),0,0,0,0,0,28.4
Cc1cc(C)n2c(SCC(=O)N3CCN(S(=O)(=O)c4ccc(Cl)cc4)CC3)nnc2n1,0,0,0,0,0,0
